Screens (PubChem)
M4 PAM = human M4 muscarinic receptor positive allosteric modulators, primary screen, CHO-K1 cells, Fluo-8 calcium fluorescence; CHO-K1 hM4/Gqi5, ACh EC20; 0% = ACh EC20, 100% = maximal ACh; 360,000 compounds, 0.4% hits; activation, % at 3 µM; AID 624126, 2012;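 active means activation above its plate's cutoff, the mean activation of sample wells plus 3 SD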
Target sequence (P08173 whole entry, looked up): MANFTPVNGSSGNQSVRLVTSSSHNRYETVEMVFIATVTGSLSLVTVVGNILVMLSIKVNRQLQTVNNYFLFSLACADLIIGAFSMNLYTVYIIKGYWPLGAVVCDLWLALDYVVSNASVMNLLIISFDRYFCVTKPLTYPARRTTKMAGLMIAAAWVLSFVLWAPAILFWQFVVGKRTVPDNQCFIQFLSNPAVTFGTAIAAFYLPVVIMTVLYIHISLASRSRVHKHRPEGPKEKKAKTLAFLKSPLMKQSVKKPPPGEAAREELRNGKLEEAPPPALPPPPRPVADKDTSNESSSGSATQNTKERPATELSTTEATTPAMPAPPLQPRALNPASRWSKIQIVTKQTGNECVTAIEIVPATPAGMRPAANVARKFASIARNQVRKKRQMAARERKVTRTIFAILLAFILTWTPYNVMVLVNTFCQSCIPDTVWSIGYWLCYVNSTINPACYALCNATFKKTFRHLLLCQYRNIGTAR
CHRM5 PAM = human M5 muscarinic receptor positive allosteric modulators, primary screen, CHO-K1 cells, Fluo-8 calcium fluorescence; CHO-K1 hM5, ACh EC20 PAM; 0% = ACh EC20, 100% = ACh EC100; activation, % at 3 µM; 360,000 compounds, 0.3% hits;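 active means activation above the run cutoff, the mean activation of all test compounds plus 3 SD, cut at about 18% in these data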
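Test system: CHO-K1 hM5 cells / Doses: single-point, 3 µM nominal / Times: Post-acetylcholine fluorescence recording 140 s / Technique: Fluo-8 calcium fluorescence / Measure: Max/basal fluorescence ratio as % of EC20–EC100 ACh window / Benchmarks: low control EC20 acetylcholine (0%), high control EC100 acetylcholine (100%) / Replicates: one well per compound, no replicates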
M4 ag = human M4 muscarinic receptor agonists, primary screen, CHO-K1 cells, Fluo-8 calcium fluorescence | CHO-K1 hM4/Gqi5; vehicle 0%, full acetylcholine response 100% | activation, % at 3 µM | 360,000 compounds, 0.14% hits | Muscarinic acetylcholine receptor M4 (Homo sapiens), P08173;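 active means activation above the run mean over all test wells plus 3 SD, cut at about 32% in these data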;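 further: peak over basal fluorescence ratio per well then scaled between controls; 0% = DMSO wells and 100% = acetylcholine at EC100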
M5 ag = human M5 muscarinic receptor agonists, primary screen, CHO-K1 cells, Fluo-8 calcium fluorescence; CHO-K1 hM5 cells; 0% DMSO wells, 100% maximal acetylcholine response; 360,000 compounds, 0.19% hits; AID 624037, 2012; activation, % at 3 µM; Muscarinic acetylcholine receptor M5 (Homo sapiens), P08912;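 active means activation above the run's mean over test compounds plus 3 SD, cut at about 23% in these data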;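 further: signal is peak over basal fluorescence ratio across the kinetic read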
M4 antag = human M4 muscarinic receptor antagonists, primary screen, CHO cells, Fluo-8 calcium fluorescence; Muscarinic acetylcholine receptor M4 (Homo sapiens), P08173; CHO-hM4 cells, ACh EC80; inhibition, % at 3 µM; 360,000 compounds, 0.73% hits;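 active means inhibition above its plate's cutoff, the mean inhibition of sample wells plus 3 SD, cut at about 27% in these data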;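 further: 0% = acetylcholine EC80 with DMSO and 100% = DMSO without agonist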
M5 antag = human M5 muscarinic receptor antagonists, primary screen, CHO cells, Fluo-8 calcium fluorescence; Muscarinic acetylcholine receptor M5 (Homo sapiens), P08912; CHO-hM5 cells, ACh EC80; inhibition, % at 3 µM; 360,000 compounds, 0.59% hits; AID 624040, 2012;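 active means inhibition above a per-plate cutoff, the mean of that plate's test compounds plus 3 SD, cut at about 27% in these data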;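 further: 0% = acetylcholine EC80 with DMSO and 100% = DMSO without agonist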
An asterisk follows results filed as active. Hits are enriched below; roughly 1.8% of the tested compounds scored in any of these assays.

SMILES	M4 PAM	CHRM5 PAM	M4 ag	M5 ag	M4 antag	M5 antag
OC(C#CCN1CCCCCC1)(c1ccccc1)c1cccnc1 (stereo not given)	-61	-32	13	-18	82*	55*
COc1ccc(Cl)cc1NC(=O)CSc1nc2[nH]ncc2c(=O)[nH]1	7	1	1	0	2	-6
CC[C@H]1OC(=O)[C@H](C)[C@@H](O[C@H]2C[C@@](C)(OC)[C@@H](O)[C@H](C)O2)[C@H](C)[C@@H](O[C@@H]2O[C@H](C)C[C@H](N(C)C)[C@H]2O)[C@](C)(O)C[C@@H](C)CN(C)[C@H](C)[C@@H](O)[C@]1(C)O	8	6	0	1	-1	-1
CCN(CC)CCC/C(=N\O)C(O)(c1ccccc1)c1ccccc1	-25	-14	0	-10	79*	45*
O=C(Nc1ccc(S(=O)(=O)N2CCOCC2)cc1)c1cc(-c2cc(Cl)ccc2O)n[nH]1	-37	-20	20	3	24	29*
Cc1c(Cl)cccc1NC(=S)N(CCCN1CCOCC1)Cc1cccs1	-39	-17	2	-5	56*	3
CN(C)C(=O)CSc1nc2ccccc2n1Cc1ccccc1	-5	-9	0	-8	0	12
Cc1ccccc1Nc1c(-c2ccc(N3CCOCC3)cc2)nc2cnccn12	7	4	0	1	0	1
O=C(CCC1CCCN(C2C3CC4CC(C3)CC2C4)C1)NCc1ccc(F)c(F)c1 (stereo not given)	-20	0	0	-16	41*	10
CCCCNC(=O)C1C(c2ccc(OC)cc2)=Nc2ccccc2N1C(=O)Cc1cc(OC)cc(OC)c1 (stereo not given)	-3	-1	8	2	-18	-4
O=C(C1=NOC2(C1)C(=O)Nc1ccccc12)N1CCCCC1 (stereo not given)	4	-7	3	1	-3	9
O=C(O)/C=C/c1cn(Cc2ccccc2Cl)nc1-c1ccccc1	-3	20*	2	0	-12	-4
O=C(Cn1cnc2ccccc21)OCC(=O)N1CCCCC1	4	-7	1	4	-1	6
COc1ccc(N(C(=O)COc2ccccc2OC)S(=O)(=O)c2ccc(C)cc2)cc1	26*	6	1	-4	-6	-3
O=[N+]([O-])c1cc2oc3c(c2c(C=NCc2ccccc2)c1O)CCCC3	14	7	1	-1	35*	3
COc1ccc(N=C2C(=O)Nc3ccccc32)cc1	-1	0	0	2	4	3
CCOC(=O)C1CCCN(Cc2nc3ccc([N+](=O)[O-])cc3c(=O)n2-c2ccc(OC)cc2OC)C1 (stereo not given)	-24	-13	6	29*	10	2
COc1ccc(Cn2ccnc2)cc1[N+](=O)[O-]	-2	1	1	-4	3	-6
CCN(CC(=O)Nc1cc(Cl)ccc1C)C(=O)C1CCN(c2ncnc3sc(C)c(C)c23)CC1	-13	-18	18	2	15	27*
Cc1oc(-c2ccc(Cl)cc2)nc1CS(=O)CC(=O)NCc1ccccc1 (stereo not given)	21*	0	2	-4	-2	8
CC(C)NC(=O)Cn1nnc(-c2ccccc2)c1COc1ccc2ccccc2c1	-1	-3	4	0	5	2
O=C(Nc1cc(S(=O)(=O)N2CCOCC2)ccc1N1CCCC1)c1cccnc1Cl	11	3	0	2	28*	0
CN(c1ccccc1)S(=O)(=O)c1cccc(C(=O)NCCCN2CCCC2=O)c1	1	2	1	1	-3	-2
CC1(NC(=O)Cn2cc(C(F)(F)F)ccc2=O)CCS(=O)(=O)C1 (stereo not given)	3	-1	0	0	4	16
CC(C)=CCN1CCN(Cc2cn(C(C)C)c3ccccc23)CC1CCO (stereo not given)	-2	0	2	-9	-7	-4
SMILES	M4 PAM	CHRM5 PAM	M4 ag	M5 ag	M4 antag	M5 antag
O=C(O)c1cc([N+](=O)[O-])c(Sc2nc3ccccc3[nH]2)c([N+](=O)[O-])c1	-2	3	1	-2	10	5
O=C(CN1CCN(Cc2ccc3c(c2)OCO3)CC1)Nc1ccc(N2CCOCC2)cc1	-9	-3	0	2	-8	6
Cc1ccc2nc(SC(C)C(=O)N3CCOCC3)[nH]c2c1 (stereo not given)	31*	3	4	1	1	7
O=C(COC(=O)/C=C/c1ccc(S(=O)(=O)N2CCOCC2)cc1)NCc1ccc(Cl)cc1	17	19*	2	9	-16	-16
COc1cc(C(=O)NCc2cccnc2)ccc1OCC(=O)Nc1cccc(C(F)(F)F)c1	-8	-24	20	7	-2	16
CCOC(=O)C1(C)CCCCCN1C(=O)c1ccccc1F (stereo not given)	9	4	1	0	0	0
CN(C)Cc1ccccc1CCc1ccccc1	-14	-29	1	-18	31*	30*
COc1ccc2cc1Oc1ccc(cc1)C[C@H]1c3cc(c(OC)cc3CCN1C)Oc1c(OC)c(OC)cc3c1[C@H](C2)N(C)CC3	-17	-9	6	0	78*	3
CN1CCN(Cc2cccc(Oc3ccc(Cl)cc3)c2)CC1	-17	-16	6	-6	14	35*
CCOC(=O)C1CCN(c2cc3c(cc2NC(=O)c2ccccc2OCC)n(C)c(=O)n3C)CC1	-3	-13	12	-4	11	34*
NCCCCCc1nnc(SCc2ccc(Cl)c(Cl)c2)o1	-31	-19	3	-7	67*	36*
COc1ccccc1COc1ccc2c(C)c(CC(=O)O)c(=O)oc2c1C	-2	-4	0	0	-6	0
CC(O)(C#CCN1CCCCCC1)c1ccccc1 (stereo not given)	-20	-16	15	-6	23	26
Cc1cc(C)cc(OCC(O)CN2C(=O)NC(C)(C)C2=O)c1 (stereo not given)	5	-3	2	3	-9	-6
Cc1nc2sc(C(c3ccc(Cl)cc3)N3CC(C)OC(C)C3)c(O)n2n1 (stereo not given)	17*	-4	2	-2	-2	7
OCCC1CN(Cc2nc(-c3ccccc3)cs2)CCN1C1CCCC1 (stereo not given)	-57	-9	1	-14	53*	11
CCOc1cc(C#N)ccc1OCC(=O)N1CCN(C(=O)c2cccs2)CC1	-4	-1	1	1	6	4
Cn1c(=O)oc2cc(S(=O)(=O)CCC(=O)N3CCN(c4ccccc4F)CC3)ccc21	8	37*	3	11	-16	11
Cc1ccc(NC(=O)N2CCc3ccccc3C2)c(C)c1	19*	6	2	-6	-10	3
